In ChEMBL document CHEMBL4765336, “Discovery of coumarin derivatives as potent and selective cyclin-dependent kinase 9 (CDK9) inhibitors with high antitumour activity” (Eur J Med Chem, 2020):

Columns and labels:
[1] = Metabolic stability in dog liver microsomes assessed as half life at 1 uM incubated up to 60 mins in presence of NADPH by LC-MS/MS analysis; assay type: ADME, Canis lupus familiaris, Microsome
Method in brief: (§1)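 Liver microsomes (0.5 mg/mL) incubated at 37 °C with compound at 1.0 μM final, 3 mM MgCl2 and 1 mM NADPH in 100 mM PBS pH 7.4. Samples taken at 0, 5, 15, 30, 60 min; remaining parent measured by LC-MS/MS. k = −slope, T1/2 = 0.693/k, CLint = k/microsomal protein concentration. Midazolam served as control.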

[2] = Metabolic stability in human liver microsomes assessed as intrinsic clearance at 1 uM incubated up to 60 mins in presence of NADPH by LC-MS/MS analysis; assay type: ADME, Microsome; conditions: read-out: CLH; method in brief: as §1
[3] = test system: NCI-N87; assay: Antiproliferative activity against human NCI-N87 cells assessed as inhibition of cell growth incubated for 72 hrs by Celltiter-Glo luminescent assay; assay type: functional, cell-based; conditions: NCI-N87, 72 h
Method in brief: (§2)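 Cells seeded in growth medium and held overnight at 37 °C; medium-only wells served as background. DMSO stocks were diluted in medium to 3× final and added; cells incubated 72 h at 37 °C, 5% CO2. Viability read by CellTiter-Glo luminescence after 60 min at room temperature. IC50 from curve fit, mean of duplicate.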

[4] = Metabolic stability in rat liver microsomes assessed as half life at 1 uM incubated up to 60 mins in presence of NADPH by LC-MS/MS analysis; assay type: ADME, Microsome; method in brief: as §1
[5] = Metabolic stability in monkey liver microsomes assessed as intrinsic clearance at 1 uM incubated up to 60 mins in presence of NADPH by LC-MS/MS analysis; assay type: ADME, Macaca mulatta, Microsome; conditions: rhesus monkey, read-out: CLH; method in brief: as §1
[6] = test system: MV4-11; assay: Antiproliferative activity against human MV4-11 cells assessed as inhibition of cell growth incubated for 72 hrs by Celltiter-Glo luminescent assay; assay type: functional, cell-based; conditions: MV4-11, 72 h; method in brief: as §2
[7] = Metabolic stability in monkey liver microsomes assessed as half life at 1 uM incubated up to 60 mins in presence of NADPH by LC-MS/MS analysis; assay type: ADME, Macaca mulatta, Microsome; conditions: rhesus monkey; method in brief: as §1
[8] = test system: BXPC-3; assay: Antiproliferative activity against human BxPC3 cells assessed as inhibition of cell growth incubated for 72 hrs by Celltiter-Glo luminescent assay; assay type: functional, cell-based; conditions: BXPC-3, 72 h; method in brief: as §2
[9] = biological target: CDK2/Cyclin A2 (Homo sapiens, UniProt P24941); assay: Inhibition of CDK2/Cyclin A (unknown origin) preincubated for 20 mins followed by ATP addition and measured after 120 mins in presence of [33P-gamma] ATP by hotspot kinase assay; assay type: protein-complex assay
Method in brief: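 Radiometric filter-binding assay: kinase and substrate in 20 mM Hepes pH 7.5, 10 mM MgCl2, 1 mM EGTA, 0.02% Brij35, 0.02 mg/mL BSA, 0.1 mM Na3VO4, 2 mM DTT, 1% DMSO. Compound (top 1/10/27 μM, 3-fold serial dilutions) preincubated 20 min at 25 °C. ATP plus [γ-33P]ATP added to 10 μM final, reacted 120 min at 25 °C. IC50 from curve fit, duplicate mean.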

[10] = Metabolic stability in rat liver microsomes assessed as intrinsic clearance at 1 uM incubated up to 60 mins in presence of NADPH by LC-MS/MS analysis; assay type: ADME, Microsome; conditions: read-out: CLH; method in brief: as §1
[11] = test system: A549; assay: Antiproliferative activity against human A549 cells assessed as inhibition of cell growth incubated for 72 hrs by Celltiter-Glo luminescent assay; assay type: functional, cell-based; conditions: A549, 72 h; method in brief: as §2
[12] = test system: A-375; assay: Antiproliferative activity against human A-375 cells assessed as inhibition of cell growth incubated for 72 hrs by Celltiter-Glo luminescent assay; assay type: functional, cell-based; conditions: A-375, 72 h; method in brief: as §2
[13] = test system: SW-620; assay: Antiproliferative activity against human SW-620 cells assessed as inhibition of cell growth incubated for 72 hrs by Celltiter-Glo luminescent assay; assay type: functional, cell-based; conditions: SW-620, 72 h; method in brief: as §2
[14] = biological target: CDK9/cyclin T1 (Homo sapiens, UniProt P50750); assay: Inhibition of CDK9/Cyclin T1 (unknown origin) preincubated for 20 mins followed by ATP addition and measured after 120 mins in presence of [33P-gamma] ATP by hotspot kinase assay; assay type: protein-complex assay
Chain of CDK9/cyclin T1 (O60563 whole entry): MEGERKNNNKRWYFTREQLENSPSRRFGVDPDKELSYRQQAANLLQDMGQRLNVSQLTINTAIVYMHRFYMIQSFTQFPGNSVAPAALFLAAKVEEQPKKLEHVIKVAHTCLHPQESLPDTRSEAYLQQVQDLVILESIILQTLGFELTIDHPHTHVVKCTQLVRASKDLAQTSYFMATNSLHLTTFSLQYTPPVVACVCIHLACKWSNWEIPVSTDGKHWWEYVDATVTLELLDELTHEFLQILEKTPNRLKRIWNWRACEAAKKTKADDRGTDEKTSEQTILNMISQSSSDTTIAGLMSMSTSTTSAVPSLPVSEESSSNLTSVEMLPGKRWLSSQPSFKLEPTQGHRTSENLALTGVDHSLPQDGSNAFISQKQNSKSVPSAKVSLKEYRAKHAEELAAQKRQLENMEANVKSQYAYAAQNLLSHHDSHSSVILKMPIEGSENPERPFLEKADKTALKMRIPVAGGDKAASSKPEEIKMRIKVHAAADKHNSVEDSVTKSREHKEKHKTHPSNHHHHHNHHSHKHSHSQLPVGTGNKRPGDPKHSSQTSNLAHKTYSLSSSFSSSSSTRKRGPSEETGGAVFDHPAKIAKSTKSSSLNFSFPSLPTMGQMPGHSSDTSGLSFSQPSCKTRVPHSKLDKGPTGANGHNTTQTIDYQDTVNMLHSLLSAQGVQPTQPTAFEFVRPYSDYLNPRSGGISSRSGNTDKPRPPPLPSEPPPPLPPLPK
Chain of CDK9/cyclin T1 (P50750 whole entry): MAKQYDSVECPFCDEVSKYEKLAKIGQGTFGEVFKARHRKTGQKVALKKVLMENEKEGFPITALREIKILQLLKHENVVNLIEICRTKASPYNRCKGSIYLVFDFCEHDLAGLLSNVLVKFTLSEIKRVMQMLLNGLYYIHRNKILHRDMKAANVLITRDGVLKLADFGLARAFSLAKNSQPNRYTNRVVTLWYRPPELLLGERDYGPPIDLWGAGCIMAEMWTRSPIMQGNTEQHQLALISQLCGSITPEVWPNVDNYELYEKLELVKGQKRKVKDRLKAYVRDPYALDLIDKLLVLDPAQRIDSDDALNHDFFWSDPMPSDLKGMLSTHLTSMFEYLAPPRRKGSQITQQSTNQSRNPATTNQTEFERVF

[15] = Metabolic stability in dog liver microsomes assessed as intrinsic clearance at 1 uM incubated up to 60 mins in presence of NADPH by LC-MS/MS analysis; assay type: ADME, Canis lupus familiaris, Microsome; conditions: read-out: CLH; method in brief: as §1
[16] = test system: MOLM-13; assay: Antiproliferative activity against human MOLM-13 cells assessed as inhibition of cell growth incubated for 72 hrs by Celltiter-Glo luminescent assay; assay type: functional, cell-based; conditions: MOLM-13, 72 h; method in brief: as §2
[17] = test system: PANC-1; assay: Antiproliferative activity against human PANC-1 cells assessed as inhibition of cell growth incubated for 72 hrs by Celltiter-Glo luminescent assay; assay type: functional, cell-based; conditions: PANC-1, 72 h; method in brief: as §2
[18] = test system: MIA PaCa-2; assay: Antiproliferative activity against human MIA PaCa-2 cells assessed as inhibition of cell growth incubated for 72 hrs by Celltiter-Glo luminescent assay; assay type: functional, cell-based; conditions: MIA PaCa-2, 72 h; method in brief: as §2
[19] = test system: MDA-MB-231; assay: Antiproliferative activity against human MDA-MB-231 cells assessed as inhibition of cell growth incubated for 72 hrs by Celltiter-Glo luminescent assay; assay type: functional, cell-based; conditions: MDA-MB-231, 72 h; method in brief: as §2
[20] = test system: NCI-H460; assay: Antiproliferative activity against human NCI-H460 cells assessed as inhibition of cell growth incubated for 72 hrs by Celltiter-Glo luminescent assay; assay type: functional, cell-based; conditions: NCI-H460, 72 h; method in brief: as §2
[21] = Metabolic stability in human liver microsomes assessed as half life at 1 uM incubated up to 60 mins in presence of NADPH by LC-MS/MS analysis; assay type: ADME, Microsome; method in brief: as §1
[22] = test system: HCT-116; assay: Antiproliferative activity against human HCT-116 cells assessed as inhibition of cell growth incubated for 72 hrs by Celltiter-Glo luminescent assay; assay type: functional, cell-based; conditions: HCT-116, 72 h; method in brief: as §2
[23] = test system: HepG2; assay: Antiproliferative activity against human HepG2 cells assessed as inhibition of cell growth incubated for 72 hrs by Celltiter-Glo luminescent assay; assay type: functional, cell-based; conditions: HepG2, 72 h; method in brief: as §2

COc1cc(F)ccc1-c1ccnc(Nc2ccc3c(N4CCOCC4)c(C(C)=O)c(=O)oc3c2)n1
half-life at 1 µM [1]: 14.1 min
microsomal CLint at 1 µM [2]: 41.4 µL/min/mg
IC50 [3]: 3.58 µM
half-life at 1 µM [4]: 9.61 min
microsomal CLint at 1 µM [5]: 62.5 µL/min/mg
IC50 [6]: 250 nM
half-life at 1 µM [7]: 22.2 min
IC50 [8]: 910 nM
IC50 [9]: 1330 nM
microsomal CLint at 1 µM [10]: 144 µL/min/mg
IC50 [11]: 2360 nM
IC50 [12]: 960 nM
IC50 [13]: 2700 nM
IC50 [14]: 8.8 nM
microsomal CLint at 1 µM [15]: 98.3 µL/min/mg
IC50 [16]: 260 nM
IC50 [17]: 1880 nM
IC50 [18]: 1600 nM
IC50 [19]: 1580 nM
IC50 [20]: 2150 nM
half-life at 1 µM [21]: 33.5 min
IC50 [22]: 660 nM
IC50 [23]: 560 nM
